# HKDC1 inh – HKDC1 hexokinase inhibitors, primary screen, biochemical, fluorescence, uHTS; recombinant HKDC1, G6PDH/diaphorase resazurin coupled fluorescence; inhibition, % at 20 µM; hit rate 0.16% among 340,000; AID 493160, 2011;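 active = inhibition above about 35% when tested at 20 µM, limit read from the data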;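 note: plate controls were DMSO wells with enzyme for no effect and DMSO wells lacking enzyme for full effect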
# Target sequence (Q2TB90 whole entry, looked up): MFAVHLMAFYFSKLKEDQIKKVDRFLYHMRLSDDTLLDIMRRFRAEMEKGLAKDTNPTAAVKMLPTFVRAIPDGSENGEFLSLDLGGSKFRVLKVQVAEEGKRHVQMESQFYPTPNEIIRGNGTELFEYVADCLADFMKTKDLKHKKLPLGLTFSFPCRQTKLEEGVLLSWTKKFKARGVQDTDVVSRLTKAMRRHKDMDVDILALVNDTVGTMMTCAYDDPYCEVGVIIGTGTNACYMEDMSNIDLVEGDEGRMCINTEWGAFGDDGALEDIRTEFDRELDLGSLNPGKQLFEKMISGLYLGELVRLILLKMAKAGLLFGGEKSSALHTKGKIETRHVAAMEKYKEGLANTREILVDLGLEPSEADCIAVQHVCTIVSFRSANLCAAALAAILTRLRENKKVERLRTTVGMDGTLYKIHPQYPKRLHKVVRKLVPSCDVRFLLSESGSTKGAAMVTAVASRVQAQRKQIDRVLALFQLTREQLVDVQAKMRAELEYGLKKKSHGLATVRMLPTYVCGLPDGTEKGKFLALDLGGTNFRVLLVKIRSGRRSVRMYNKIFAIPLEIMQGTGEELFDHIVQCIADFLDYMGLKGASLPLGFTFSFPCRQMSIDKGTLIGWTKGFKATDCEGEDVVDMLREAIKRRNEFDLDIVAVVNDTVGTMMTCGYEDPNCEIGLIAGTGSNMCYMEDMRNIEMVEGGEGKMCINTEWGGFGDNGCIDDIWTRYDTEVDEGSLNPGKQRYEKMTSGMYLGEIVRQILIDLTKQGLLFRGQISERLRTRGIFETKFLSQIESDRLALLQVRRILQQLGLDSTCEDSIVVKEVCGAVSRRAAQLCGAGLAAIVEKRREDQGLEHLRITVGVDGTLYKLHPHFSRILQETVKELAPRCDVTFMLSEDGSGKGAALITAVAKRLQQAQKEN
#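 Test system: recombinant HKDC1 (HK5) hexokinase enzyme, produced in-house; Amount: enzyme 5 µg/mL final; Buffer or medium: Tris pH 8.0 buffer with MgCl2, Tween-20, BSA, BME; Reagent: glucose and ATP substrates; Doses: 20 µM test compound, 1% DMSO; Incubation: 90 min reaction incubation at room temperature, dark; Detection: resorufin fluorescence at 613 nm.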
# PfG6PD inh – PfG6PD enzyme inhibitors, primary screen, biochemical, fluorescence intensity, uHTS; glucose-6-phosphate dehydrogenase-6-phosphogluconolactonase (Plasmodium falciparum 3D7); AID 504690, 2011; hit rate 0.78% among 350,000; inhibition, % at 20 µM; PfGluPho enzyme, NADPH resazurin-diaphorase fluorescence;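 active = inhibition reaching at least a set limit at 20 µM in the primary screen, cut at about 59% in these data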;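 note: 0% = DMSO wells with substrate and 100% = DMSO wells lacking glucose-6-phosphate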
# Diaphorase inh – diaphorase inhibitors and chemical oxidizers, primary screen, counter-screen for diaphorase-coupled primary assays, biochemical, uHTS, resorufin fluorescence. diaphorase resazurin-to-resorufin fluorescence, NADH, 16 min; bacterial (C. kluyveri) enzyme, not human. inhibition, % at 20 µM. hit rate 0.69% among 190,000;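 active = primary screen inhibition at 20 µM above a set limit, cut at about 50% in these data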;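 note: plate controls were DMSO with full reaction for no effect and wells lacking NADH for full effect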
#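 Assay system – diaphorase enzyme from Clostridium kluyveri · Amount – diaphorase 0.14 U/mL (working solution) · Times – reaction incubation of 16 min at room temperature · Controls – No-NADH positive control and DMSO neutral control · Signal – resorufin fluorescence 544/590 nm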
# Diaph act CS – compounds boosting diaphorase resazurin reduction – biochemical, uHTS, resorufin fluorescence, counter-screen for diaphorase-coupled primary assays, primary screen; Diaphorase/resazurin coupled assay, 16 min; hits give high values; 1 = vehicle wells, 0 = NADH-free wells; activation factor at 20 µM; hit rate 0.005% among 190,000; AID 1229, 2008;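 active = diaphorase activity raised at least twofold by the compound at 20 µM; inactive = activation factor below 2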
#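 test system = bacterial diaphorase enzyme (C. kluyveri) | quantity = enzyme 0.07 U/mL final | reagent = NADH substrate 0.114 mM plus resazurin dye 0.1 mM, final | incubation = 16 min enzyme reaction, ambient temperature | buffer or medium = HEPES pH 7.4 buffer with MgCl2 and Tween 20 | signal = fluorescence of resorufin, 544 nm excitation, 590 nm emission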
# G6PDH counter – L. mesenteroides G6PDH inhibitors, counter-screen for G6PDH-coupled screening assays, biochemical, Leuconostoc mesenteroides enzyme | glucose-6-phosphate dehydrogenase [Leuconostoc mesenteroides] | Purified L. mesenteroides G6PDH, diaphorase/resazurin coupled fluorescence, 45 min | inhibition, % at 5 µM | hit rate 0.12% among 200,000 | AID 1020, 2008; in the data active = inhibition above about 50%
# The depositor's hits bear a star; · = no result given. Most compounds without a hit are left out; they make up all but 1.3% or so of the library.
SMILES,HKDC1 inh,PfG6PD inh,Diaphorase inh,Diaph act CS,G6PDH counter
COc1cc(CNc2ccc3c(c2)CCC3)cc(OC)c1O,4.5,13.2,56.0*,0.4,-42.4
CCS(=O)(=O)C1=NN2C(=N)/C(=C\c3ccc(SCc4ccco4)o3)C(=O)N=C2S1,4.2,10.8,57.0*,0.4,2.8
S=c1[nH]nc(-c2cc(-c3ccco3)[nH]n2)n1-c1ccccc1Cl,10.1,49.2,70.7*,0.3,7.0
CC(=O)NC1Sc2ccccc2N=C1c1ccccc1 (stereo not drawn),-6.4,62.8*,17.4,0.8,2.9
C=CCN(CC=C)C(=O)c1c(OC)cccc1OC,-10.5,-9.0,11.9,0.9,3.3
COc1ccccc1N1CCN(Cc2cc(Br)c(O)c3ncccc23)CC1,-27.1,-4.2,58.2*,0.4,18.9
O=C(O)CCCN1C(=O)/C(=C\C(Cl)=C\c2ccccc2)SC1=S,43.6*,-12.6,·,·,·
Nc1c(C(=O)NC2CCCC2)c2nc3ccccc3nc2n1N,8.2,39.0,50.3*,0.5,2.1
Cn1ccnc1COc1ccc(C=O)cc1,-3.5,5.5,·,·,·
c1ccc(-c2nnc(CSc3ccc4c(c3)OCCO4)o2)cc1,18.4,3.3,58.8*,0.4,4.1
CCOC(=O)CSc1nc2c(sc(=S)n2-c2ccccc2OC)c(=O)n1-c1ccccc1OC,1.6,54.9,·,·,·
COc1ccc(NC(=O)COc2ccccc2Cc2ccccc2)cc1S(=O)(=O)N1CCOCC1,7.7,22.0,·,·,·
C[C@H]1CN(CCc2ccccc2)C(=O)[C@@H]1CC(=O)NCc1ccccc1,4.2,1.2,·,·,·
COc1cc2[nH]c(=O)n(CCCC(=O)N3CC=C(c4ccccc4)CC3)c(=O)c2cc1OC,2.3,21.8,58.1*,0.4,5.4
O=C(CNc1ccc(C(F)(F)F)cc1)Nc1cccc(S(=O)(=O)N2CCCCC2)c1,·,27.3,·,·,·
CC(CCCN(C)C)C(Cc1ccccc1)c1ccccc1 (stereo not drawn),-3.9,-3.2,·,·,·
Cc1nc2c(c(=O)n1CCC1=CCCCC1)c1nc3ccccc3nc1n2/N=C/c1ccco1,17.4,25.6,70.2*,0.3,0.6
COc1ccc(C(=O)CCC(=O)N2CCN(c3ccc(C)cc3)C(C)C2)cc1 (stereo not drawn),-4.3,-2.5,·,·,·
CC1CN=C(NS(=O)(=O)c2ccccc2)N1 (stereo not drawn),·,-21.5,·,·,·
COC(=O)c1ccsc1NC(=O)CN1CCN(c2ncccn2)CC1,-1.0,-3.8,·,·,·
Cc1cc(/C=c2/sc3nc4ccccc4n3c2=O)c(C)n1-c1ccccn1,4.6,38.4,52.1*,0.5,10.2
CC(C)N1CCN(C(=O)c2ccc(OC3CCN(CCc4ccccc4)CC3)cc2)CC1,-3.7,8.5,·,·,·
Nc1ccc(C(=O)OCC(=O)N2c3ccccc3Sc3ccccc32)cc1[N+](=O)[O-],-3.5,-3.2,14.4,0.9,0.9
COc1ccc2cc(C(c3nnnn3C(C)(C)C)N3CCc4ccccc4C3)c(=O)[nH]c2c1 (stereo not drawn),·,·,52.5*,0.5,-21.7
CC(C)C(=O)NC(c1cccs1)c1cc([N+](=O)[O-])c2cccnc2c1O (stereo not drawn),22.2,31.6,35.6,0.6,13.0
SMILES,HKDC1 inh,PfG6PD inh,Diaphorase inh,Diaph act CS,G6PDH counter
CC(C)c1nc2sc3c(=O)[nH]c(=S)[nH]c3c2c2c1CCC2,·,·,85.1*,0.1,4.1
Nc1ccccc1Sc1nc2ccccc2[nH]1,1.3,62.1*,-9.1,1.1,-3.3
Cc1nc2c(C(=O)NCCC(C)C)c[nH]n2c(=O)c1Cl,6.2,1.9,28.4,0.7,0.3
O=C(NCCc1ccccc1C(F)(F)F)C1CCC(=O)N(C2CC2)C1 (stereo not drawn),-0.9,-2.1,·,·,·
O=C(COc1ccc(Cl)cc1Cl)Nn1c(=S)[nH]c2ncccc2c1=O,-22.1,-23.0,50.4*,0.5,-22.0
COc1cc(OC)c(-c2c3cc(O)c(=O)cc-3oc3cc(O)c(O)cc23)cc1OC,-7.3,-90.7,80.9*,0.2,14.0
S=C(Nc1ccc2nsnc2c1)N1CCCCC1,2.5,-19.1,66.2*,0.3,49.7
Cc1ccc2nc(-c3ccccc3)cc(C(=O)N3CCN(S(=O)(=O)c4c(C)noc4C)CC3)c2c1,-0.6,5.4,·,·,·
O=c1c2c(nc3n1CCS3)c1cc(F)ccc1n2Cc1cc(=O)n2cc(Cl)ccc2n1,7.3,61.7*,·,·,·
Oc1c(CN2CCOCC2)cc(-c2ccccc2)cc1CN1CCOCC1,-6.2,2.6,7.5,0.9,4.9
CCCn1c(N)c(C(=O)CN(C)CC(=O)Nc2ccccc2C(F)(F)F)c(=O)[nH]c1=O,-3.9,-5.4,·,·,·
COc1ccc(-c2noc(CN(C)C(=O)CCCN3C(=O)[C@H]4CC=CC[C@H]4C3=O)n2)cc1,·,-18.4,·,·,·
O=C1OC(O)c2cccc3cccc1c23 (stereo not drawn),·,2.9,·,·,·
COc1ccc(-n2c(SCC(=O)C(C)(C)C)nc3c(sc(=S)n3-c3ccccc3)c2=O)c(OC)c1,-13.9,78.2*,·,·,·
CCOc1ccc2nc(SCC(=O)NCc3ccc(S(N)(=O)=O)cc3)[nH]c2c1,-3.1,-22.8,·,·,·
Cc1ccc(Nc2nc(=O)c3cccnc3s2)cc1,-4.4,31.3,10.1,0.9,-5.7
Cc1ccc(NC(=O)N2CCOCC2)cc1NC(=O)N1CCOCC1,·,-3.3,·,·,·
COc1ccc(C(=O)NC(=S)NNC(=O)c2cnccn2)cc1,-20.9,-10.6,64.6*,0.4,-3.2
Cc1ccc(C(=O)NC(=S)/C=C2\N(C)c3ccccc3C2(C)C)cc1,3.9,12.4,67.1*,0.3,0.8
CC1=C(CC(=O)c2ccc(Cl)cc2)C(=O)c2ccccc2C1=O,2.6,-0.9,34.0,0.7,56.0*
Clc1ccc(C2=CSC3=NCCN23)c(Cl)c1,0.8,16.0,·,·,·
COc1ccc2cc(C(c3nnnn3C3CCCC3)N3CCc4ccccc4C3)c(=O)[nH]c2c1 (stereo not drawn),2.1,15.1,55.7*,0.4,16.9
O=C(O)c1c2c(nc3ccccc13)/C(=C/c1ccc(OC(F)F)cc1)CCC2,7.8,-19.5,·,·,·
CC(O)C(NS(=O)(=O)c1ccc2ccccc2c1)C(=O)OCC(=O)Nc1ccccc1OC(F)F (stereo not drawn),-3.8,12.3,·,·,·
O=C(O)/C=C/C(=O)Nc1cccc2cccnc12,-2.4,2.5,·,·,·
CC1=C(C(=O)N2CCOCC2)CC(CC(=O)NCc2cccc3ccccc23)C(=O)N1Cc1ccccc1 (stereo not drawn),·,10.8,·,·,·
Cc1cc2cc(C(c3nnnn3Cc3ccco3)N3CCc4ccccc4C3)c(=O)[nH]c2cc1C (stereo not drawn),8.1,32.8,58.8*,0.4,11.4
NC(N)=NS(=O)(=O)c1ccc(NC(=S)NC(=O)Cc2ccc(Cl)cc2)cc1,0.2,-13.0,·,·,·
O=C(NCc1ccco1)c1cccn2c(=O)c3cc4ccccc4cc3nc12,·,·,65.9*,0.3,34.6

# Screening data as filed in PubChem BioAssay.
